From PubChem BioAssay
The sample as a whole holds a higher share of hits than the screen did.
Insulin prom act – activators of insulin promoter-driven GFP, primary screen, imaging, TRM-6 cells (human fetal islet line), eGFP reporter, cell count. plate-scaled: unstimulated 0, stimulated control 100. activation, % at 2 µM. 130,000 tested, 0.81% active;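 active = activation at 2 µM above a set limit, confirmed on inspection of the cell images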;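 also: share of cells whose green reporter signal exceeds an intensity cutoff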
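Material: TRM-6 insulin promoter–eGFP reporter cells. Buffer or medium: Low-glucose (5.5 mM) medium with tamoxifen. Probe or stimulus: tamoxifen at 0.75 µM added at seeding for reporter induction. Times: tamoxifen pre-incubation 15 h overnight, then compound exposure 48 h at 37 °C. Detection: high-content imaging of fixed cells with Hoechst nuclear stain.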
Numbers without * were called inactive; [ ] = remark or other dose.

SMILES	Insulin prom act
C=CCn1c(SCc2nc3sc4c(c3c(=O)[nH]2)CCCC4)nc2ccccc2c1=O	5
CC(/C=C/c1ccccc1)=N\NC(=O)CNC(=O)c1ccccc1Cl	-9
O=C(CSc1ccccn1)C12CC3CC(CC(C3)C1)C2	6
COC(=O)[C@H](Cc1ccccc1)NC(=O)O[C@H]1C(=O)c2ccc(OC)cc2O[C@@H]1c1ccc2c(c1)OCO2	-5
CC(C)Cc1nc2ccccc2n1CCc1ccccc1	0
O=C(NCc1ccccn1)C(=O)NN=C1CCCCCCC1	8
CC(C)C(=O)Nc1cccc(NC(=O)c2cc3ccccc3o2)c1	-79
CCCC(=O)NCn1nnc(-c2ccc(Cl)cc2)n1	488*[fluoresces]
CN(C)c1nc(Nc2ccccc2)nc(Oc2ccc(=O)[nH]n2)n1	5
Nc1c(C(=O)NCc2ccccc2)sc2nc(N3CCOCC3)c3c(c12)CCCC3	8
CCN(CC)CCOc1cccc(C(C)C)c1	9
C=CCn1c(SCCN2CCCC2)nc2c([nH]c3ccccc32)c1=O	-8
CCc1ccc(S(=O)(=O)/N=C2\C=CC(=O)c3ccccc32)cc1	327*
CCOC(=O)c1cc(C)n(Cc2ccc(OCC)c(OC)c2)c1C	86*
Clc1ccc(CN2C3=NCCCN3c3ccccc32)cc1	136*
Cc1ccc(C(=O)N(C)c2nnc(-c3ccncc3)s2)cc1	0
CC1CCCCC1NC(=O)/C(C#N)=C/c1ccccc1F (configuration not stated)	-7
c1ccc(Oc2ccc(-c3ccnc4nc(N5CCOCC5)nn34)cc2)cc1	-3
Cc1ccc(NN2C(=O)C=C(c3ccc(Cl)cc3)C2=O)cc1	-4
CCNC(=O)CC1C(=O)N(c2ccc(F)cc2)C(=O)N1CCc1ccc(OC)cc1 (configuration not stated)	154*
CC1CCCC(C)N1C(=O)C1CCCCC1 (configuration not stated)	-7
CCN(CC)CCCN1C(=O)C(=O)/C(=C(/O)c2ccc(C)cc2)C1c1ccccn1 (configuration not stated)	0
CC1=C(C(=O)OCc2ccccc2)C(c2cccnc2)n2nnnc2N1 (configuration not stated)	-3
CC(C)NC(=O)NC(=O)COC(=O)c1cccc(S(=O)(=O)N2CCCCC2)c1	0
COc1ccc(N2CCN(C(CNC(=O)C(C)(C)C)c3cccnc3)CC2)cc1 (configuration not stated)	6
SMILES	Insulin prom act
CN(C)S(=O)(=O)c1cccc(NC(=S)N(CCC#N)Cc2cccnc2)c1	453*
O=C(C1=C(O)C(=O)N(CCCN2CCOCC2)C1c1ccccn1)c1cc2ccccc2o1 (configuration not stated)	0
COCc1cc(C)nc(SCC[N+](C)(C)CC(=O)c2ccccc2)c1C#N	7
COc1ccc(NC(=O)/C=C/c2ccc(F)cc2)cn1	7
Cc1ccc(S(=O)(=O)c2c(C)cc(C)nc2Cl)cc1	3
O=C(C1CC1)N(CCN(Cc1ccccc1)C(=O)C1CC1)Cc1ccccc1	250*
CC(C)CNC(=O)CC(=O)NN=C1CCCC1	-7
O=C(NCCN1CCOCC1)C1CCC(CNS(=O)(=O)c2ccc(Cl)cc2)CC1 (configuration not stated)	0
COc1ccc(C(=O)Nc2cccc(C(=O)NCc3ccco3)c2)cc1	-67
Cc1c(NC(=O)OC(C)C)sc(=S)n1C	8
O=C(CN1C2=NCCCN2c2ccccc21)c1cccc(Br)c1	-8
OC(CN1CCN(c2ccccn2)CC1)Cn1c2ccccc2c2ccccc21 (configuration not stated)	-7
Cc1cccc(S(=O)(=O)NCCC(=O)OCC(=O)Nc2ccc(C#N)cc2)c1	-10
COc1ccccc1N1CCN(S(=O)(=O)c2cccs2)CC1	3
COC(=O)c1ccc(-n2nnnc2SC)cc1	-5
CC(=O)c1ccc(N2CCN(C(=S)Nc3cccc(F)c3)CC2)cc1	138*
CC[n+]1c(/C=C/C=C/N(C(C)=O)c2ccccc2)sc2ccccc21	203*
CCOc1ccccc1C(=O)N[C@H](C(=O)OCc1cc([N+](=O)[O-])cc2c1OCOC2)C(C)C	-3
CC1=C(C(=O)OCCOc2ccccc2)C(c2ccsc2)NC(=O)N1C (configuration not stated)	0
Cc1nc(N2CCN(S(=O)(=O)c3ccccc3)CC2)c2c3c(sc2n1)CC(C)CC3 (configuration not stated)	0
COc1cccc(N2CCN(C(=O)CCCCCNc3nc(=S)[nH]c4ccccc34)CC2)c1	6
COc1ccc(N2CCN(C(=O)CN(C)S(=O)(=O)c3cc(C)ccc3OC)CC2)cc1	-6
N=C1N(/N=C/c2ccccc2)C(=Nc2ccccc2)C(=S)N1c1ccccc1	276
COc1ccc(OC)c(NC(=O)CN2CCC(C(=O)c3ccc(C)cc3)CC2)c1	-83
Cc1ccc(N2C(=O)C3C(c4ccccc4)N4CCCN4C3(C)C2=O)cc1 (configuration not stated)	0
Cc1cc(C)c(OCC(=O)Nc2nnn(C)n2)c(Br)c1	77*
Cc1ccc(S(=O)(=O)N2CCCCC2C(=O)O)cc1 (configuration not stated)	0
CCc1c(C)c(C#N)c2nc3ccccc3n2c1N1CCN(c2cc(C)ccn2)CC1	-3
CC(=O)Nc1ccnc(-c2cccnc2)n1	187*
O=C(c1ccncc1)N1CCN(C(=O)c2cccs2)CC1	5
